Compound activity deposited in PubChem by several laboratories.
In the library only some 1.7% were active in any assay of this set; here they are far more common.
IDE cell inh – inhibitors of human insulin-degrading enzyme in cells | P14735 | HEK cells, FAbetaB cleavage, fluorescence polarization | inhibition, % at 5.59 µM | 320,000 tested, 0.41% active;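 active = percent inhibition above the average of all tested compounds plus 3 SD, set per screening campaign, cut at about 16% in these data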;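 note: IDE supplied by intact live HEK cells; FP after avidin binding of uncleaved biotin substrate so inhibition keeps polarization high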
IDE act – IDE (human) activation, cell-based; activation, % at 5.96 µM; P14735; 340,000 tested, 0.073% active; HEK cells, FAbeta-B cleavage, fluorescence polarization; 0% vehicle, 100% cell-free pure enzyme wells;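 active = activation above the mean of all tested compounds plus 3 SD, set per screening campaign, cut at about 17% in these data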
HNF4A DNA FP – change in binding of human HNF4 alpha to DNA. HNF4a-FITC DNA binding, fluorescence polarization, 1 h. 360,000 tested, 0.3% active. activity change, % at 10 µM. P41235; in the data active = activity change above about 30%, passing the limit was not always enough
Target sequence (P41235 whole entry, looked up): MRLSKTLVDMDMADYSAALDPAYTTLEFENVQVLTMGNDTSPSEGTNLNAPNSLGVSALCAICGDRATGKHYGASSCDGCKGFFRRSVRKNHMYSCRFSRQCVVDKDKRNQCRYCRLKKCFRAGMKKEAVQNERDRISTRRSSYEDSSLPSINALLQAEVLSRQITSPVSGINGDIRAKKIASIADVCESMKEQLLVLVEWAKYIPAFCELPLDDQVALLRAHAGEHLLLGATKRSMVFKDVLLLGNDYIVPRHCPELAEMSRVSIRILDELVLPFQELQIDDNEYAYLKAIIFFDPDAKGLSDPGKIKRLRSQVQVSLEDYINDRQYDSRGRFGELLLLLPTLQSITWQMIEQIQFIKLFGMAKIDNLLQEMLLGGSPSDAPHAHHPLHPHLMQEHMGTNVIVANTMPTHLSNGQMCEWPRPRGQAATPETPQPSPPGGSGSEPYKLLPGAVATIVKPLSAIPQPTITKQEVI
TPT1 inh – blocks Candida albicans tRNA 2'-phosphotransferase. recombinant caTPT1, FP RNA substrate dephosphorylation. inhibition, % at 5 µM. 300,000 tested, 0.81% active;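 active = inhibition above the mean of all tested compounds plus 3 SD, set per screening campaign, cut at about 24% in these data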
TbMetRS inhib – blocks T. brucei methionyl-tRNA synthetase activity | 360,000 tested, 0.4% active | AID 624268 | inhibition, % at 11.9 µM | purified T. brucei MetRS, ATP depletion, Kinase-Glo luminescence;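 active = inhibition above a per-plate cutoff of the control wells' mean inhibition plus 3 SD, cut at about 5.5% in these data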
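Material: parasite MetRS enzyme / Replication: singlicate, one well per compound / Signal: luminescence of leftover ATP / Schedule: 2 h aminoacylation at 25 °C after 15 min preincubation / Medium: HEPES-MgCl2-KCl buffer plus DTT, spermine, BSA, pyrophosphatase / Doses: 11.9 µM single point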
CSN deneddyl inh – CSN deneddylation inhibition; AID 651999; Purified CSN, SCF-Nedd8-OG deneddylation, fluorescence polarization; 360,000 tested, 0.38% active; inhibition, % at 12.5 µM;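 active = pattern-corrected inhibition above about 35%, with an unprinted fluorescence ratio check between 0.5 and 1.5, limit read from the data, passing the limit was not always enough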
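Material: human Csn5 produced in HEK293T cells; Input: enzyme 0.24 nM; Reagent: SCFSkp2-Nedd8OG substrate at 10 nM final; Dosing: 12.5 µM compound; Incubation: 90 min reaction at room temperature; Detection: fluorescence polarization of the substrate; Evaluation: % inhibition of substrate cleavage by Csn5; Control set: substrate-only high control, full reaction low control.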
TbMetRS confirm – Trypanosoma brucei MetRS inhibition confirmed | T. brucei MetRS enzyme, luminescence (ATP depletion) | inhibition, % at 11.9 µM | 1,400 tested, 93% active | AID 624412 | shares compounds with TbMetRS inhib; in the data active = inhibition above about 7%
Jurkat cytotox – counter-screen for T. brucei MetRS inhibitors: Jurkat cell cytotoxicity. inhibition, % at 8.3 µM. Jurkat cells viability, ATP luminescence. AID 624413. shares compounds with TbMetRS inhib. 1,400 tested, 12% active; in the data active = inhibition above about 15%
Tb MetRS inh FP – orthogonal test for Trypanosoma brucei MetRS inhibitors. shares compounds with TbMetRS inhib. purified T. brucei MetRS, fluorescence polarization. inhibition, % at 11.9 µM. 1,400 tested, 44% active. AID 651607; in the data active = inhibition above about 17%
Hits are given with their value; – = inactive; · = no result given.

SMILES	IDE cell inh	IDE act	HNF4A DNA FP	TPT1 inh	TbMetRS inhib	CSN deneddyl inh	TbMetRS confirm	Jurkat cytotox	Tb MetRS inh FP
CCOc1cccc(-c2cc(NCCc3ccccn3)n3nccc3n2)c1	·	·	–	·	–	–	·	·	·
CCN1C(=O)[C@H]2[C@@H](c3ccc(OC)cc3)N[C@]3(CCCN(Cc4ccc(OC)cc4)C3=O)[C@H]2C1=O	·	·	–	·	–	–	·	·	·
O=C(Nc1nccs1)c1ccc(N2C(=O)[C@@H]3[C@H](C2=O)[C@H]2C=C[C@@H]3C2)cc1	–	–	–	–	–	–	·	·	·
Cc1ccc(NC(=O)Cn2c(CCC(=O)O)ccc2-c2ccc(Cl)cc2)cc1	–	–	–	–	10.0	–	34.2	–	16.9
Cc1cc(OCC(=O)Nc2cc(C(C)(C)C)on2)ccc1[N+](=O)[O-]	–	–	–	–	–	–	·	·	·
Cc1ccc(-c2csc(NC(=O)CSc3nnc4c(n3)[nH]c3ccccc34)n2)cc1	–	–	–	–	7.7	–	15	18	–
CCOc1ccc(C(=O)NCC(=O)OCC(=O)c2ccc3c(c2)-c2ccccc2C3)cc1	–	–	–	–	–	–	·	·	·
OC[C@H]1O[C@@H](O[C@@H]2[C@@H](CO)O[C@@](O)(CO)[C@H]2O)[C@H](O)[C@@H](O)[C@H]1O	–	–	–	–	–	–	·	·	·
CCN1CCCC1Cn1cnc2c([nH]c3ccc(C)cc32)c1=O (stereo not given)	–	–	–	–	–	–	·	·	·
O=C(NCCC1=CCCCC1)c1ccc(-n2cncn2)c([N+](=O)[O-])c1	–	–	–	–	15	–	32	–	20
COc1ccc(CCNC(=O)CCC(=O)NC2CCCC(C)C2C)cc1OC (stereo not given)	–	–	–	–	–	–	·	·	·
COc1ccc(CCNC(=O)c2ccc(-c3ccc([N+](=O)[O-])cc3Cl)o2)cc1OC	–	–	–	–	5.7	–	8.7	32	19
Cc1ccc(/C=C/C(=O)c2ccccc2O)cc1	–	–	–	–	–	–	·	·	·
COc1cccc(C2c3[nH]c4ccccc4c3C[C@H]3C(=O)N(c4ccccc4C(=O)N4CCCC4C(=O)O)C(=O)N23)c1 (stereo not given in full)	–	–	–	–	6.4	–	16	–	–
CCC(C(=O)NC(C)(C)C)N(Cc1ccco1)C(=O)CNS(=O)(=O)c1ccc(OC)cc1 (stereo not given)	–	–	–	–	–	–	·	·	·
Cc1c(C(=O)NCCSCc2cccc(C(F)(F)F)c2)cnn1-c1ccc(Cl)cc1	–	–	–	–	–	–	·	·	·
COc1ccc(CCn2c(C)cc3c(c2=O)C(c2ccc4c(c2)OCO4)C(C#N)=C(N)O3)cc1OC (stereo not given)	–	–	–	–	15.6	–	–	–	–
O=C(C1=C[C@@H](c2ccc3c(c2)OCO3)C[C@@H](OCCCCO)O1)N1CCN(Cc2ccc3c(c2)OCO3)CC1	–	–	–	–	18	–	55	–	25
COC(=O)CC1C(=O)NCCN1C(=S)Nc1cc(C)cc(C)c1 (stereo not given)	–	–	–	–	–	–	·	·	·
Cc1cc(=O)c2cc(Br)ccc2[nH]1	–	–	–	–	6.0	–	7.5	–	–
O=C(CSc1nnc2c(n1)[nH]c1ccccc12)Nc1nncs1	–	–	–	–	24	–	43	–	19
O=C(CSc1nc2ncccc2[nH]1)Nc1ccc2c(c1)OCO2	–	·	–	–	16	–	27	–	17
CCCCn1[nH]c(-c2ccccc2)cc1=O	–	–	–	–	–	–	·	·	·
O=C(Cc1ccc(Br)cc1)N/N=C/c1ccc(-c2cccc(C(=O)O)c2)o1	–	–	–	–	6.9	–	16	–	–
COc1ccc2c(CC(=O)OCC(=O)Nc3ccc4c(c3)OCO4)coc2c1	–	–	–	–	10.0	–	15	–	–
SMILES	IDE cell inh	IDE act	HNF4A DNA FP	TPT1 inh	TbMetRS inhib	CSN deneddyl inh	TbMetRS confirm	Jurkat cytotox	Tb MetRS inh FP
Cn1nnc(NCc2cc(Br)ccc2OCc2ccccc2F)n1	–	–	–	–	20	–	24	–	–
Nc1nc2ccccc2n1CCOc1ccc(Cl)cc1	–	–	–	–	26	–	45	–	22
Cc1ccccc1S(=O)(=O)Cc1ccc(C(=O)N2CC(C)CC(C)C2)o1 (stereo not given)	–	–	–	–	–	–	·	·	·
Nc1nc2ccccc2n1CCOc1ccc(Br)cc1	–	–	–	–	37	–	51	19	34
COC(=O)c1nnn(CC(=O)NC(=O)Nc2ccc(F)cc2)c1C(=O)OC	–	–	–	–	–	–	·	·	·
COC(=O)c1nnn(CC(=O)NC(=O)Nc2ccccc2)c1C(=O)OC	–	–	–	–	6.2	–	15	–	–
O=C(CSc1nnc2c(n1)[nH]c1ccccc12)Nc1ccc2c(c1)OCO2	–	–	–	–	76	–	83	–	71
Cc1ccc(C)c(N2N=C(C(=O)OCC(=O)N(C)c3ccccc3)CCC2=O)c1	·	–	–	·	–	–	·	·	·
C=CCn1c(SCC(=O)Nc2ccc(N3CCOCC3)cc2)nc2ccccc2c1=O	–	–	–	–	–	–	·	·	·
O=c1[nH]nc(-c2ccccc2)c2ccccc12	–	–	–	–	–	–	·	·	·
Cn1c(NC(=S)Nc2ccccc2)nc2ccccc21	–	–	–	–	–	–	·	·	·
O=C(NNC(=S)NC(=O)c1cccnc1)c1ccc(Cl)cc1	–	–	–	–	–	–	·	·	·
COc1cc(NC(C)=O)c2ncccc2c1NC(C)=O	–	–	–	–	–	–	·	·	·
O=C1[C@@H]2Cc3c([nH]c4ccccc34)C(c3ccc([N+](=O)[O-])cc3)N2C(=O)CN1C1CC1 (stereo not given in full)	–	–	–	–	9.4	–	20	–	–
C=C(C)c1cccc(C(C)(C)NC(=O)N2CCC(C)CC2)c1	–	–	–	–	–	–	·	·	·
CN1CC(=O)N2C(c3cccc([N+](=O)[O-])c3)c3[nH]c4ccccc4c3C[C@H]2C1=O (stereo not given in full)	–	–	–	–	78	–	105	–	91
Cc1nn(CC(=O)c2ccccc2Cl)c(C)c1[N+](=O)[O-]	–	–	–	–	–	–	·	·	·
Cc1ccccc1Oc1cc(NC(=O)Cn2cnc([N+](=O)[O-])c2)cc([N+](=O)[O-])c1	–	–	–	–	9.6	–	24	–	17
